Published values collected from several papers.
Compare with care: the assays were run in different laboratories. Converted amounts (≈) assume the structure as drawn.

Cc1c(NN=C2SC(C(C#N)=Cc3ccc(Cl)cc3)=NC2=O)c(=O)n(-c2ccccc2)n1C — inhibition zone (Bacillus subtilis; microbial growth, well diffusion; 100000 µg/mL): 17 mm
O=C(O)c1nc2ccccc2c(=O)n1Cc1cn(-c2ccc([N+](=O)[O-])cc2)nn1 — IC50 (Nakaseomyces glabratus; microbial growth, broth dilution; ATCC90030; 24 h): 432 µg/mL
CCOC(=O)C=c1[nH]c(=O)c(=Cc2cn(-c3ccccc3)nc2-c2ccccc2)s1 — inhibition zone (Bacillus subtilis; microbial growth, well diffusion; 100000 µg/mL): 14 mm
C/C(O)=C1\C(=O)C(CC(C)C)N(C(=O)C=Cc2ccccc2)C1=O (centres unmarked) — MIC (Proteus vulgaris; microbial growth; ATCC33420): > 200 µg/mL
COc1ccc(-n2cc(Cn3c(C(=O)O)nc4ccccc4c3=O)nn2)cc1 — IC50 (Nakaseomyces glabratus; microbial growth, broth dilution; ATCC90030; 24 h): 718 µg/mL
CCOC(=O)C=c1[nH]c(=O)c(=Cc2cn(-c3ccccc3)nc2-c2ccc(C)cc2)s1 — inhibition zone (Bacillus subtilis; microbial growth, well diffusion; 100000 µg/mL): 13 mm
N=C(NCCCCCCNC(=N)NC(=N)Nc1ccc(Cl)cc1)NC(=N)Nc1ccc(Cl)cc1 — IC50 (Acanthamoeba polyphaga; parasite growth, resazurin; 96 h): 9.41 µM
N#CC(=Cc1cn(-c2ccccc2)nc1-c1ccccc1)C1=NC(=O)CS1 — inhibition zone (Bacillus subtilis; microbial growth, well diffusion; 100000 µg/mL): 29 mm
CCOC(=O)c1nc2ccccc2c(=O)n1Cc1cn(-c2ccc(C(=O)O)cc2)nn1 — IC50 (Nakaseomyces glabratus; microbial growth, broth dilution; ATCC90030; 24 h): 87.7 µg/mL
O=C1NC(=S)S/C1=C\c1ccc(-c2ccc(N(c3ccccc3)c3ccccc3)cc2)c2ccccc12 — MBC (Bacillus subtilis; microbial killing, broth dilution; ATCC6633): > 1000 µg/mL
COc1cccc(-n2cc(Cn3c(C(=O)O)nc4ccccc4c3=O)nn2)c1 — IC50 (Nakaseomyces glabratus; microbial growth, broth dilution; ATCC90030; 24 h): 453 µg/mL
CCCCCCC/C=C/C(=O)N1C(=O)/C(=C(\O)c2ccc(F)cc2)C(=O)C1CC(C)C (centres unmarked) — MIC (Proteus vulgaris; microbial growth; ATCC33420): > 200 µg/mL
CCOC(=O)c1nc2ccccc2c(=O)n1Cc1cn(-c2ccccc2Cl)nn1 — IC50 (Nakaseomyces glabratus; microbial growth, broth dilution; ATCC90030; 24 h): 183 µg/mL
Cc1c(NC(=O)CC2=NC(=O)CS2)c(=O)n(-c2ccccc2)n1C — MBC (Bacillus subtilis; microbial killing, broth dilution): 2 µg/mL (≈ 5.81 µM)
C[C@@H](c1ncncc1F)[C@](O)(Cn1cncn1)c1ccc(F)cc1F — IC50 (Acanthamoeba polyphaga; parasite growth, resazurin; 96 h): 28.9 µM
C[C@@H]1[C@H](O)[C@@H](C)/C=C/C=C/C=C/C=C/C=C/C=C/C=C/[C@H](O[C@@H]2O[C@H](C)[C@@H](O)[C@H](N)[C@@H]2O)C[C@@H]2O[C@](O)(C[C@@H](O)C[C@@H](O)[C@H](O)CC[C@@H](O)C[C@@H](O)CC(=O)O[C@H]1C)C[C@H](O)[C@H]2C(=O)O — IC50 (Cryptococcus neoformans; microbial growth; ATCC90113): 0.26 µM
Cc1c(NN=C2SC(CC#N)=NC2=O)c(=O)n(-c2ccccc2)n1C — inhibition zone (Bacillus subtilis; microbial growth, well diffusion; 100000 µg/mL): 14 mm
CCCCCCC/C=C/C(=O)N1C(=O)/C(=C(\O)c2ccncc2)C(=O)C1CC(C)C (centres unmarked) — MIC (Proteus vulgaris; microbial growth; ATCC33420): > 200 µg/mL
Cc1ccc(-n2cc(Cn3c(C(=O)O)nc4ccccc4c3=O)nn2)cc1 — IC50 (Nakaseomyces glabratus; microbial growth, broth dilution; ATCC90030; 24 h): 288 µg/mL
O=C(O)CN1C(=O)/C(=C/c2ccc(-c3ccc(N(c4ccccc4)c4ccccc4)cc3)c3ccccc23)SC1=S — MBC (Bacillus subtilis; microbial killing, broth dilution; ATCC6633): 1000 µg/mL (≈ 1750 µM)
